ChEMBL document CHEMBL2086388, “Antihyperglycemic effect of syringaldehyde in streptozotocin-induced diabetic rats” (2012)
The source made the active and inactive calls. The rule behind the calls is not given here.

Assays:
[1] = system: Rattus norvegicus; test: Antihyperglycemic activity in STZ-induced diabetic rats assessed as reduction in plasma glucose levels at 100 mg/kg, po; assay type: functional
[2] = system: Rattus norvegicus; test: Antihyperglycemic activity in Wistar rats assessed as reduction in plasma glucose levels at 7.2 mg/kg, iv administered 30 mins prior to glucose challenge measured after 120 mins; assay type: functional, organism-based; parameters: dose 7.2 mg/kg
Method in brief: (§1)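 IV glucose challenge in pentobarbital-anesthetized (30 mg/kg ip) Wistar rats. Compound 7.2 mg/kg or saline injected into the tail vein; 30 min later the 0-min sample was drawn. Glucose 60.0 mg/kg then given via the femoral vein. Tail-vein plasma glucose measured at 5–120 min and compared with the vehicle group at each time. n=8.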

[3] = system: Rattus norvegicus; test: Antidiabetic activity in STZ-induced diabetic Wistar rats assessed as increase in response to exogenous insulin at 7.2 mg/kg, iv tid for 3 days; assay type: functional, organism-based; parameters: dose 7.2 mg/kg
Method in brief: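 STZ-diabetic rats (STZ 60 mg/kg iv, glucose ≥20 mmol/L, used 2 weeks later) first given long-acting human insulin 1 IU/kg once daily. Compound or saline then given iv three times daily for 3 days. Challenge was short-acting human insulin iv 0.1–1.0 IU/kg. Femoral-vein blood taken at 30 min for plasma glucose. n=8 per group, means ± SE.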

[4] = system: Rattus norvegicus; test: Antihyperglycemic activity in Wistar rats assessed as reduction in plasma glucose levels at 7.2 mg/kg, iv administered 30 mins prior to glucose challenge measured after 5 mins; assay type: functional, organism-based; parameters: dose 7.2 mg/kg; method in brief: as §1
[5] = system: Rattus norvegicus; test: Antihyperglycemic activity in STZ-induced diabetic Wistar rats assessed as reduction in plasma glucose levels at 1.8 mg/kg, iv administered as bolus dose measured after 60 mins; assay type: functional; parameters: scale not given: the % may be the effect or the level left
Method in brief: (§2)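 Fasted rats made diabetic with STZ 60 mg/kg iv (plasma glucose ≥20 mmol/L plus polyuria) and used 2 weeks later. Compound dissolved in normal saline and given as an iv bolus over 1.8–7.2 mg/kg; controls got saline. Tail-vein plasma glucose measured at 60 min under pentobarbital 30 mg/kg ip. Activity = [(Gi−Gt)/Gi]×100%. n=8.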

[6] = system: Rattus norvegicus; test: Antihyperglycemic activity in Wistar rats assessed as reduction in plasma glucose levels at 7.2 mg/kg, iv administered as bolus dose measured after 60 mins; assay type: functional; parameters: scale not given: the % may be the effect or the level left
Method in brief: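 Normal fasted Wistar rats, n=8. Compound in saline given iv at 7.2 mg/kg. Tail-vein plasma glucose taken under pentobarbital anesthesia. Lowering expressed as percent decrease from the initial glucose value.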

[7] = system: Rattus norvegicus; test: Antihyperglycemic activity in iv dosed STZ-induced diabetic Wistar rats assessed as reduction in plasma glucose levels administered as bolus dose measured after 60 mins; assay type: functional, organism-based; method in brief: as §2
[8] = system: Rattus norvegicus; test: Antihyperglycemic activity in STZ-induced diabetic Wistar rats assessed as reduction in plasma glucose levels at 7.2 mg/kg, iv administered as bolus dose measured after 60 mins; assay type: functional; conditions: 1 h; method in brief: as §2
[9] = system: L6; test: Induction of glucose uptake in rat L6 cells after 60 mins by 2-NBDG fluorescence assay; assay type: functional, cell-based
Method in brief: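 Rat L6 cells grown 48 h, trypsinized, 1×10^6 cells/mL. Cells incubated in PBS with 0.2 mM 2-NBDG plus compound or vehicle, 37 °C, 60 min in the dark. Then washed three times with cold PBS. Fluorescence read at ex 488/em 520 nm. Eight experiments per group, means ± SEM.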

[10] = system: Rattus norvegicus; test: Antihyperglycemic activity in Wistar rats assessed as reduction in plasma glucose levels at 7.2 mg/kg, iv administered 30 mins prior to glucose challenge measured after 30 mins; assay type: functional, organism-based; parameters: dose 7.2 mg/kg; method in brief: as §1

SMILES	Emax at 100 mg/kg [1] [%]	Activity [2]	Activity [3]	Activity [4]	Activity [5] [%]	Activity [6] [%]	Activity [7]	Emax at 7.2 mg/kg [8] [%]	Activity [9]	Activity [10]
CN(C)C(=N)NC(=N)N [METFORMIN]	32									
COc1cc(C=O)cc(OC)c1O [SYRINGALDEHYDE]		inactive	Active	Active	11.08	25.93	Dose-dependent effect	31.3	Dose-dependent effect	Active
